VIM-2 inhibitor – VIM-2 metallo-beta-lactamase inhibitors, primary screen, biochemical, epi-absorbance readout, Pseudomonas aeruginosa enzyme | purified VIM-2, nitrocefin hydrolysis, epi-absorbance fluorescence | inhibition, % at 5.6 µM | actives 0.89% (n = 290,000) | AID 1527, 2009;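 active means inhibition above the mean of all tested compounds plus 3 SD, cutoff set per screening run, cut at about 7.5% in these data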;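 further: red hydrolysis product quenches plate fluorescence so inhibitors raise well fluorescence; 0% = enzyme with DMSO and 100% = DMSO without enzyme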
IMP-1 inhibitor – IMP-1 metallo-beta-lactamase inhibitors, primary screen, biochemical, epi-absorbance readout, Pseudomonas aeruginosa enzyme | inhibition, % at 5.6 µM | purified IMP-1, nitrocefin hydrolysis, epi-absorbance fluorescence | metallo-beta-lactamase IMP-1 (Pseudomonas aeruginosa) | actives 0.45% (n = 290,000) | AID 1556, 2009;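 active means inhibition above the mean plus 3 SD of all compounds in the same screening run, cut at about 4.5% in these data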;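 further: 0% = IMP-1 with DMSO and 100% = DMSO wells lacking enzyme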
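Assay system: purified IMP-1; Quantity: IMP-1 0.2 nM before substrate addition; Medium: HEPES buffer pH 7.1 with ZnSO4 and Brij 35; Incubation: 15 min enzyme–compound preincubation, then 25 min nitrocefin reaction, 25 °C; Signal: fluorescence quenching readout, ex 480/em 530 nm; Controls: DMSO with and without IMP-1; Repeats: singlicate testing.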
DNA FID counter – compounds displacing fluorescent DNA intercalator, primary screen, artefact control for HCV NS3 helicase inhibitor project, biochemical, FID fluorescence | AID 1845, 2009 | DNA fluorescent intercalator displacement | inhibition, % at 7.9 µM | actives 0.17% (n = 290,000); in the data active means inhibition above about 37%;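 further: 0% = vehicle and 100% = reference compound; higher means more ethidium bromide displaced from hairpin DNA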
HCV NS3 hel inh – inhibitors of HCV NS3 helicase, primary screen, biochemical, Cy5 molecular beacon fluorescence; NS3 helicase DNA unwinding; inhibition, % at 10.9 µM; actives 0.56% (n = 290,000); AID 1800, 2009;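 active means inhibition above the mean of all tested compounds plus 3 SD, set per campaign, cut at about 35% in these data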;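 further: 0% = DMSO wells and 100% = thioflavine S control wells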
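test system = hepatitis C virus NS3 helicase domain fragment enzyme | reagent = annealed dual-labelled DNA beacon duplex, ATP-started | times = 1 h at 25 °C | detection = Cy5 fluorescence, 0 and 60 min reads | read-out basis = percent inhibition from t60/t0 fluorescence ratio | control set = DMSO and thioflavine S | replication = one well per compound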
SUMO HTRF inh – inhibitors of in vitro SUMOylation cascade, primary screen, biochemical, HTRF, uHTS | HTRF SUMOylation assay, SAE1/SAE2 + UBC9 | inhibition, % at 35 µM | SUMO-conjugating enzyme UBC9 (Homo sapiens), P63279 | actives 0.36% (n = 290,000); in the data active means inhibition above about 50%, passing the limit was not always enough
Target sequence (P63279 whole entry, looked up): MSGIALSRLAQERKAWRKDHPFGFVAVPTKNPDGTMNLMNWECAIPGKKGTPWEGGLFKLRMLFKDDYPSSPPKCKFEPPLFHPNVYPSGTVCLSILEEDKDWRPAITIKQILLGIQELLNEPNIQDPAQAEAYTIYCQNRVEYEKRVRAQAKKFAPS
* marks the source's active call; other numbers are inactive results; . = not tested or not shown. An excerpt weighted towards active compounds, which were near 2.1% of everything screened.

SMILES | VIM-2 inhibitor | IMP-1 inhibitor | DNA FID counter | HCV NS3 hel inh | SUMO HTRF inh
OC1=C(O)c2nc3cc(F)ccc3nc21 | 8.2* | -3 | 38* | -6 | 25
Cc1cc2oc(=O)c(CC(=O)NCCCO)c(C)c2c2occ(C(C)(C)C)c12 | -2 | -3 | -37 | -7 | 17
C=CCn1c(N)c(C(=O)OC(C)(C)C)c2nc3ccccc3nc21 | -2 | -2 | -14 | -3 | 98*
COc1cccc2c1C(=O)c1ccc3ccccc3c1C2=O | 1 | 13* | 28 | -45 | 52
CCOc1c(C)cnc2c1c(=O)n(Cc1ccc(Cl)cc1)c(=O)n2C | -8 | -5 | -28 | 22 | -1
COc1cccc(N=C(N)N=C(N)N)c1 | -1 | -1 | -1 | -2 | 13
Cc1nc2ccccc2c2oc(C(=O)N3CCc4ccccc4C3)cc12 | 4 | -4 | -32 | 4 | -11
Cc1cc(NC(=O)C2C3C(=O)N(CC4CCCO4)C(C(=O)NCc4ccccc4)C34C=CC2(C)O4)no1 (stereo not given) | -3 | 5.0* | -7 | 4 | -3
CCS(=O)(=O)N1CCN(Cc2ccncc2)CC1 | -4 | -3 | 6 | -8 | 18
O=c1nc(/C=C/c2cc([N+](=O)[O-])ccc2Cl)cc(C(F)(F)F)[nH]1 | -2 | -2 | -4 | 10 | 18
CCOc1ccc(N(C)c2ccc(/C=C3/SC(=S)NC3=O)cc2)cc1 | 2 | 6.5* | -6 | 33 | 23
C#CCOCCOCCOCCNc1nc(N2CCN(C(=O)C(Cc3cc4ccccc4[nH]3)n3cc(C(N)Cc4ccc(O)cc4)nn3)CC2)nc(N2CCN(C(=O)C(Cc3cc4ccccc4[nH]3)n3cc(C(N)Cc4ccc(O)cc4)nn3)CC2)n1 (stereo not given) | -2 | -3 | 52* | -14 | -24
c1ccc2c(NCCc3c[nH]c4ccccc34)c3ccccc3nc2c1 | 8.1* | -3 | 21 | -56 | -3
COc1cccc(N(C(=O)c2snc(C(N)=O)c2N)C(C(=O)NCC2CCCO2)c2ccc3ncccc3c2)c1 (stereo not given) | 0 | 0 | -40 | -4 | 0
Cc1ccc(NC(=O)c2cc(S(=O)(=O)N3CCCC3)c[nH]2)c(C)c1 | -2 | 2 | -20 | -14 | 7
CC(=O)Nc1cccc(-c2cc(C)c3cc4c(cc3n2)OCO4)c1 | -1 | -3 | -17 | -6 | 8
Cc1ccnc2nc(C(=O)OCC(=O)Nc3ccc4c(c3)OC(F)(F)O4)nn12 | 1 | 4.7* | 1 | -1 | 7
CC1=C(C(=O)Nc2cc(C(=O)NCCC(C)C)ccc2C)SCCO1 | -1 | -2 | -18 | 0 | 4
CNC1=C(N(C(C)=O)c2ccc(Br)cc2)C(=O)c2ccccc2C1=O | 0 | -1 | 4 | -3 | 82*
Cc1c(Cl)c(-c2n[nH]c(=S)n2CC(C)C)nn1C | 3 | -3 | -7 | -1 | 1
O=C(COC(=O)c1ccc2ncsc2c1)NC(=O)c1ccccc1 | 0 | -3 | -2 | -10 | -1
O=C1C(=O)N(Cc2ccncc2)C(c2ccccc2F)/C1=C(\O)c1ccc2c(c1)OCCO2 (stereo not given) | 11* | -4 | -45 | 16 | -5
O=C(Cc1ccc(-n2c(=O)c3ccccc3n(Cc3ccccc3Cl)c2=O)cc1)NCC1CCCO1 (stereo not given) | -1 | 4.8* | -28 | 0 | -2
COc1ccc(-n2cc(CNC3CCN(C)CC3)c(-c3cccc(F)c3)n2)cc1 | 2 | -1 | 42* | -68 | 3
Cc1ccc(-n2nc3ccc(N)cc3n2)cc1Cl | 2 | 0 | 2 | 23 | 25
SMILES | VIM-2 inhibitor | IMP-1 inhibitor | DNA FID counter | HCV NS3 hel inh | SUMO HTRF inh
COCC(=O)OCC(=O)Nc1ccc(Cl)cc1[N+](=O)[O-] | 0 | -1 | 3 | -6 | 10
Cc1cc(=O)oc2cc(NC(=O)c3ccc(OC(F)F)cc3)ccc12 | 1 | 8.7* | -3 | -6 | 24
O=C(C1CCCO1)N1CCN(S(=O)(=O)c2ccc(Cl)cc2)CC1 (stereo not given) | -4 | -4 | -13 | -2 | 8
COc1cc(NC(=O)Nc2ccccc2OC)c(OC)cc1NC(=O)CN1CCCCC1 | -1 | 4.7* | 12 | -21 | -22
CCC(=O)N1CCN(c2ccc(NC(=O)COc3ccccc3Cl)cc2)CC1 | -3 | 1 | -25 | 2 | -2
COc1ccccc1C(=O)COC(=O)c1ccccc1O | 0 | -3 | -3 | -2 | 9
